Test results as given in ChEMBL document CHEMBL1649109, “Antiparasitic activities and toxicities of individual enantiomers of the 8-aminoquinoline 8-[(4-amino-1-methylbutyl)amino]-6-methoxy-4-methyl-5-[3,4-dichlorophenoxy]quinoline succinate” (Antimicrob Agents Chemother, 2008).

Columns and labels:
[1] = system: Leishmania donovani; assay: Antileishmanial activity against Leishmania donovani HU3 infected in mouse; format: functional
Outline: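 L. donovani HU3 amastigotes, 1 × 10^7 given IV to mice. From day 7 post-infection, dosed orally once daily for 5 days in 0.25% methylcellulose-10% ethanol; reference stibogluconate given SC. Mice killed at day 14 post-infection. Parasite burden counted on liver impression smears against untreated controls. ED50 from linear regression, with 95% confidence limits.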

[2] = system: Leishmania donovani; assay: Antileishmanial activity against Leishmania donovani HU3 infected in mouse assessed as inhibition of parasite burden at 15 mg/kg/day, sc for 5 days administered 7 days post-infection measured 14 days post-infection; format: functional, organism-based
Outline: (§1)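 Mice infected intravenously with 1 × 10^7 L. donovani (MHOM/ET/67/HU3) amastigotes. Starting 7 days post-infection, sodium stibogluconate was given subcutaneously once daily for 5 days, with doses expressed as SbV. Mice were killed 14 days post-infection. Parasite burdens were counted on liver impression smears and compared with an untreated control group. ED50 was obtained by linear regression.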

[3] = system: Leishmania donovani; assay: Antileishmanial activity against Leishmania donovani HU3 infected in mouse assessed as inhibition of parasite burden at 45 mg/kg/day, sc for 5 days administered 7 days post-infection measured 14 days post-infection; format: functional, organism-based; outline: as §1
[4] = system: Leishmania donovani; assay: Antileishmanial activity against Leishmania donovani HU3 infected in mouse assessed as inhibition of parasite burden at 5 mg/kg/day, sc for 5 days administered 7 days post-infection measured 14 days post-infection; format: functional, organism-based; outline: as §1
[5] = system: Leishmania donovani; assay: Antileishmanial activity against Leishmania donovani HU3 infected in mouse assessed as inhibition of parasite burden administered subcutaneously once daily for 5 days after 7 days post-infection measured 14 days post-infection; format: functional, organism-based; outline: as §1
[6] = system: Canis familiaris; assay: Toxicity in Beagle dog assessed as increase in methemoglobin level at 6.4 mg/kg/day, po between 7 to 11 days; format: organism-based, Canis lupus familiaris; design: route oral; conditions: in vivo
Outline: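 Beagle dogs, 8-9 months old, given drug as bulk powder in gelatin capsules orally on days 1-4, at 0.0116 mmol/kg/day as base. Daily clinical observation. Methemoglobin measured by co-oximetry from jugular or cephalic blood, predose on days 1, 2 and 4, then through day 29.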

Molecule: CCN(CC)CCCCCCNc1cc(OC)cc2c(C)ccnc12 [SITAMAQUINE]
- ED90 [1]: 4.14 mg/kg
- ED50 ([1]; Leishmania donovani, HU3): 1.55 mg/kg

Molecule: Sodium stibogluconate
- inhibition [2]: 59.4%
- inhibition [3]: 99.3%
- inhibition [4]: 13.8%
- ED50 [5]: 27.7 mg/kg
- ED90 [5]: > 45 mg/kg

Molecule: COc1cc(C)c2c(Oc3cccc(C(F)(F)F)c3)c(OC)cc(NC(C)CCCN)c2n1 (stereo not drawn) [TAFENOQUINE]
- Activity [6]: Toxic
